GSK3B inh = human GSK3beta kinase inhibitors, primary screen, biochemical, cell-free homogeneous, HTS; Glycogen synthase kinase-3 beta (Homo sapiens), P49841; activity score (negative = inhibition), % at 10 µM; hit rate 0.038% among 300,000; GST-GSK3beta kinase, ADP-Glo luminescence, 60 min; active compounds read low;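 active = more than half of replicate wells score below -50%, meaning over 50% inhibition versus plate controls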;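 also: 0% = median DMSO wells and -100% = median GW8510 positive control wells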
Target sequence (P49841 whole entry, looked up): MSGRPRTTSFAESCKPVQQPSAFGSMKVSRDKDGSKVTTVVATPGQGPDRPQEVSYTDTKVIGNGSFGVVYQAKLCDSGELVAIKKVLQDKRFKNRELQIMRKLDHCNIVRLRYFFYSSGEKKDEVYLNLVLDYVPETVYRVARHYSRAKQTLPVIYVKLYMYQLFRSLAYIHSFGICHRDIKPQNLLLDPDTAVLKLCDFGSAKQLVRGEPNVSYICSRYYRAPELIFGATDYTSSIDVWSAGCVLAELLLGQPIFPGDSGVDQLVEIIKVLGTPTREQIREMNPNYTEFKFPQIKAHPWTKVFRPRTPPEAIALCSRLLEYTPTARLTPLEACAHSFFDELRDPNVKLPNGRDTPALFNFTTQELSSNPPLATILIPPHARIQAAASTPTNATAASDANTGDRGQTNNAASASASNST
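Assay system: GST-fused GSK3beta enzyme, cell-free / Medium: Tris pH 7.5 buffer with MgCl2, DTT, BSA, heparin / Also added: peptide substrate plus 25 µM ATP (final) / Compound: 10 µM single point / Timing: kinase reaction with compound 60 min at room temperature / Detection: ADP-Glo luminescence / Benchmarks: DMSO neutral wells and GW8510 at 20 µM as positive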
STK33 kinase inh = inhibitors of purified STK33 kinase, primary screen, biochemical, ADP-Glo luminescence, homogeneous, cell-free | AID 2661, 2010 | hit rate 0.073% among 320,000 | MBP phosphorylation | inhibition, % at 10 µM | Serine/threonine-protein kinase 33 (Homo sapiens), Q9BYT3;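 active = inhibition at or above 25%, using the most active replicate where run in duplicate; inactive = inhibition below 25%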
Dyrk1A ADPGlo = rat Dyrk1A kinase inhibitors, primary screen, biochemical, single point, plate reader | Dual specificity tyrosine-phosphorylation-regulated kinase 1A (Rattus norvegicus), Q63470 | ADP-Glo luminescence, NFATc1 peptide | inhibition, % at 12.5 µM | hit rate 0.43% among 310,000 | AID 504441, 2011; in the data active = inhibition above about 50%;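 also: plate controls were vehicle with enzyme for no effect and no enzyme for full effect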
GSK3 alpha inh = blockers of GSK3A enzyme activity – biochemical, luminescence, cell-free homogeneous, HTS, primary screen; inhibition, % at 10 µM; AID 2650, 2010; hit rate 0.1% among 320,000; GSK-3 alpha kinase, ADP-Glo luminescence, 60 min; Glycogen synthase kinase-3 alpha (Homo sapiens), P49840;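 active = more than half of replicates show inhibition above 20%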;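 also: GST-tagged GSK-3 alpha with peptide substrate and 25 µM ATP; 0% = DMSO neutral wells and 100% = GW8510 positive control wells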
Rin1 Abl inh = inhibitors of Rin1-Abl protein binding, primary screen, biochemical, TR-FRET | Tyrosine-protein kinase ABL1 (Homo sapiens) + Ras and Rab interactor 1 (Homo sapiens), … | inhibition, % at 7.35 µM | hit rate 0.4% among 360,000; in the data active = inhibition above about 5%, passing the limit was not always enough
Arrestin-AP2 inh = inhibitors of beta-arrestin/AP2 binding, primary screen, biochemical, GPCR trafficking, flow cytometry | inhibition, % at 10 µM | FITC-arrestin peptide / GST-AP2 beads; AP2 beta2 appendage carries R879A mutation | hit rate 0.31% among 340,000;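 active = inhibition above a set limit, near 3 SD of compounds lacking own fluorescence, cut at about 54% in these data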;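 also: plate controls were DMSO wells for no effect and 5 µM unlabelled arrestin peptide for full effect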
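System: GST-tagged AP2 beta2-adaptin appendage (R879A) on 4 µm glutathione beads / Reagent: FITC-arrestin peptide, 50 nM / Detection: HyperCyt-sampled flow cytometry, FL1 channel, ex 488/em 535 nm / Timing: 12 min plus 1 h, RT / Buffer or medium: PBS plus Tween 20 (0.05%) and BSA (0.1%)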
ADP-Glo artifact = ADP-Glo luciferase interference without Dyrk1A, dose response, artefact control for Dyrk1A inhibitor project, biochemical, luminescence, cherry-pick, set 02; shares compounds with Dyrk1A ADPGlo; ADP-Glo luciferase artifact assay, no Dyrk1A; AC50, µM (doses to about 12 µM), inactives show at the highest dose activity change, negative = inhibition; 1,300 tested, under 10 active; AID 588348, 2011;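 active = fitted half-maximal dose AC50 no more than ten times the top valid tested dose, with luminescence dropping as dose rises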
* marks the source's active call; other numbers are inactive results; . = no result given. Rows were chosen to be rich in hits. Some 0.99% of all compounds tested hit in one or more screens of this group.

SMILES	GSK3B inh	STK33 kinase inh	Dyrk1A ADPGlo	GSK3 alpha inh	Rin1 Abl inh	Arrestin-AP2 inh	ADP-Glo artifact
O=C(Nc1ccc(N2CCOCC2)cc1N1CCOCC1)c1ccc(F)cc1	.	3	0	0	6	30	.
O=C(O)/C=C/c1ccc2noc(-c3ccccc3)c2c1	-1	24	70*	5	-1	-20	11%
Cc1ccc(C)c(S(=O)(=O)Nc2ccc(C(=O)NCCCN3CCOCC3)cc2)c1	-4	-2	3	0	-1	6	.
CCCC(=O)Nc1nc(-c2ccc3c(c2)OCCO3)cs1	.	0	55*	-1	0	10	10%
O=c1[nH]c(=S)[nH]c2nccnc12	.	.	.	.	2	28	.
Cc1ccc(S(=O)(=O)NCc2ccccc2)cc1C(=O)N(C)Cc1ccc(F)cc1	0	0	-2	-1	4	23	.
Cc1c(C)n(Cc2ccc(F)cc2)c2ccc(C(=O)N3CCN(c4ccccn4)CC3)cc12	1	-3	12	-3	-2	-28	.
O=C(c1ccc2c3n(nc2c1)-c1ccccc1CO3)N1CCOCC1	-23	43*	59*	51*	-2	-2	9µM*
COc1ccc2nc3c(cc2c1)c(NC(=O)c1cccs1)nn3CC(C)C	-92*	5	89*	73*	0	-3	9%
CCCCC(CC)CN=C(N)NC(N)=NCCCCCCN=C(N)NC(N)=NCC(CC)CCCC (configuration not stated)	.	29*	52*	20	9	-8	12%
O=C1NC(=O)/C(=C/c2ccc(-c3cc(C(=O)O)ccc3Cl)o2)S1	2	13	61*	28	0	16	10%
O=C(CCc1nc(-c2ccccc2Cl)no1)Nc1cccnc1	-1	0	-6	-2	2	-21	.
CCC(=O)N1CCN(c2ccnc3cc(Cl)ccc23)CC1	-7	4	55*	5	1	-13	8%
COC(=O)C[C@H]1C[C@H]2c3cc(NS(=O)(=O)c4ccc(OC)cc4)ccc3O[C@H]2[C@H](CO)O1	.	.	.	.	2	.	.
S=c1[nH]c2ccccc2n2c(=S)[nH]nc12	0	3	56*	7	-2	41	7%
CC(=O)N1c2ccc(S(=O)(=O)N3CCC(C(=O)NCc4ccc(Cl)cc4)CC3)cc2CC1C (configuration not stated)	-1	0	4	0	2	1	.
O=C(CCC(=O)N1CCOCC1)Nc1ccc(Cl)c(Cl)c1	1	1	.	-3	4	1	.
O=C1C(Nc2ccccc2)=C(N2CCCCC2)C(=O)c2ccccc21	-5	1	18	-1	-1	5	.
Cc1cccc(NC(=S)N(C)C)c1C	1	-1	3	-2	-2	-4	.
COc1cc(-c2nc3ccccc3s2)ccc1O	0	4	77*	0	-29	1	8%
Cn1c2ccccc2c2cc(/C=N/NC(=O)c3cc(O)ccc3O)ccc21	-1	-1	61*	-2	3	23	9%
CC(C)NC(=O)Nc1cccc2c1O[C@H](CN(C)C(=O)NC1CCCCC1)[C@H](C)CN([C@H](C)CO)C2=O	.	-1	51*	2	2	36	9%
C(=N\Nc1ncnc2nc[nH]c12)/c1cccs1	-49	5	66*	43	-2	30	-1%
CC(=O)Nc1ccc(NC(=O)CC2(CC(=O)N3CCOCC3)CCCC2)cc1	.	.	7	.	2	5	.
CC(=O)Nc1ccc(C(=O)CN2C(=O)NC3(CCOc4ccccc43)C2=O)c(F)c1 (configuration not stated)	.	2	1	-1	-2	0	.
SMILES	GSK3B inh	STK33 kinase inh	Dyrk1A ADPGlo	GSK3 alpha inh	Rin1 Abl inh	Arrestin-AP2 inh	ADP-Glo artifact
O=C(O)c1ccc(-n2cc(-c3cc4ccccc4oc3=O)[nH]c2=S)cc1	.	.	67*	.	-1	-23	9%
COc1ccc(N2CCN(CCNC(=O)Nc3ccc(C)cc3Cl)CC2)cc1	0	0	-2	3	1	30	.
COc1cccc(OC)c1C(=O)Nc1ccccc1N1CCCC1	0	0	-2	1	-1	7	.
Nc1nc(N)nc(-c2ccc(Cl)c(Cl)c2)n1	.	4	84*	13	-1	-1	7%
CCC(/C=C1\Sc2ccc(OC)cc2N1CC)=C\c1sc2ccc(OC)cc2[n+]1CCCS(=O)(=O)[O-]	2	5	2	5	0	12	.
N#Cc1c2ccc(OCC(=O)NCc3ccco3)cc2n2ccccc12	2	9	41	4	-2	-3	.
NS(=O)(=O)c1ccc(-c2ccc(/C=C3\NC(=S)NC3=O)o2)cc1	-28	-1	75*	4	-2	27	9%
COc1ccc2c(c1)C(=O)N1[C@H]3c4cc(C)ccc4OC[C@@H]3[C@H](c3ccccc3)[C@]1(C)C(=O)N2	.	1	55*	-2	1	-1	16%
COc1cccc(/C=N/n2c(COc3ccccc3)n[nH]c2=S)c1O	-2	3	57*	23	-5	-19	9%
CC(C)CNc1ncnc2c1ncn2[C@H]1CN(Cc2ccc(-c3ccccc3)cc2)C[C@@H](CO)O1	.	.	.	.	4	.	.
CC(Sc1ccccc1)C(=O)N/N=C/c1ccccc1 (configuration not stated)	1	-2	-2	-2	-1	17	.
CCN(CC)S(=O)(=O)c1ccc(S(=O)(=O)N2CCC(C(=O)NC3CCN(Cc4ccccc4)CC3)CC2)cc1	1	-1	1	-3	-2	16	.
NNc1nccc(Nc2ccccc2C(=O)O)n1	-60*	20	84*	69*	2	0	9%
Cc1ccc(NC2=C(N3CCCCC3)C(=O)c3ccccc3C2=O)cc1	0	-1	52*	-1	0	18	9%
Cc1cccc(NC(=O)C2CCCN2S(=O)(=O)c2ccc(Cl)cc2)n1 (configuration not stated)	3	-1	-5	-1	2	-16	.
Cc1nc(N)nc(N)c1-c1ccc(Cl)c(Cl)c1	.	.	0	.	-2	-48	.

Bioassay records (PubChem BioAssay)
